# According to ChEMBL document CHEMBL1122009, “Activated N-nitrosocarbamates for regioselective synthesis of N-nitrosoureas” (J Med Chem, 1982):
# Values joined by “and” are separate entries in the source; they are usually repeats but may differ in a detail not shown here. Equal values may be shown once. Active and inactive are the calls of the source.
# Assays:
# [1] = Acute LD50 of compound was evaluated on L1210 leukemia in mice when administered intraperitoneally; type: ADME, organism-based; conditions: mouse, in vivo, ip
# In short: (§1)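 Adult B6D2F1 mice were inoculated ip with 10^5 L1210 leukemia cells on day 0. Compound in olive oil (2-150 mg/kg, ip) was given on day 1 and repeated on days 5 and 9 only in mice without signs of toxicity. Mortality was monitored daily, with autopsy to separate leukemic from toxic deaths. Acute LD50 was determined graphically.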
# Mus musculus [2] = assay: Compound was tested for its antitumor activity on L1210 leukemia in mice at the dose of 8 mg/kg (i.p.); Not significant; type: functional, organism-based; set-up: dose 8 mg/kg
# Mus musculus [3] = assay: Compound was tested for its antitumor activity on L1210 leukemia in mice at the dose of 3.2 mg/kg (i.p.); Not significant; type: functional, organism-based; set-up: dose 3.2 mg/kg
# In short: (§2)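 B6D2F1 adult mice inoculated ip with 10^5 L1210 cells on day 0. Drug given ip in olive oil on day 1, repeated days 5 and 9 only in mice without toxicity signs. Daily mortality monitoring with autopsy to assign leukemic vs toxic death. Index I = T/C × 100 from median survival; active if I > 125 and Wilcoxon W test significant; ∞ means >50% cured.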
# Mus musculus [4] = assay: Compound was tested for its antitumor activity on L1210 leukemia in mice at the dose of 5 mg/kg (i.p.); type: functional; conditions: route intraperitoneal; in short: as §2
# Mus musculus [5] = assay: Compound was tested for its antitumor activity on L1210 leukemia in mice at the dose of 60 mg/kg (i.p.); High percent value; type: functional, organism-based; set-up: dose 60 mg/kg; in short: as §2
# Mus musculus [6] = assay: Compound was tested for its antitumor activity on L1210 leukemia in mice at the dose of 10 mg/kg (i.p.); High percent value; type: functional, organism-based; set-up: dose 10 mg/kg; in short: as §2
# Mus musculus [7] = assay: Compound was tested for its antitumor activity on L1210 leukemia in mice at the dose of 2 mg/kg (i.p.); type: functional; conditions: route intraperitoneal; in short: as §2
# Mus musculus [8] = assay: Compound was tested for its antitumor activity on L1210 leukemia in mice at the dose of 30 mg/kg (i.p.); Toxic; type: functional, organism-based; set-up: dose 30 mg/kg; in short: as §2
# Mus musculus [9] = assay: Compound was tested for its antitumor activity on L1210 leukemia in mice at the dose of 20 mg/kg (i.p.); High percent value; type: functional, organism-based; set-up: dose 20 mg/kg; in short: as §2
# Mus musculus [10] = assay: Compound was tested for its antitumor activity on L1210 leukemia in mice at the dose of 20 mg/kg (i.p.); type: functional; conditions: route intraperitoneal; in short: as §2
# Mus musculus [11] = assay: Compound was tested for its antitumor activity on L1210 leukemia in mice at the dose of 30 mg/kg (i.p.); High percent value; type: functional, organism-based; set-up: dose 30 mg/kg; in short: as §2
# Mus musculus [12] = assay: Compound was tested for its antitumor activity on L1210 leukemia in mice at the dose of 2 mg/kg (i.p.); Not significant; type: functional, organism-based; set-up: dose 2 mg/kg; in short: as §2
# Mus musculus [13] = assay: Compound was tested for its antitumor activity on L1210 leukemia in mice at the dose of 90 mg/kg (i.p.); Toxic; type: functional, organism-based; set-up: dose 90 mg/kg; in short: as §2
# Mus musculus [14] = assay: Compound was tested for its antitumor activity on L1210 leukemia in mice at the dose of 10 mg/kg (i.p.); type: functional; conditions: route intraperitoneal; in short: as §2
# [15] = Acute LD50 of compound was evaluated on L1210 leukemia in mice; type: ADME, organism-based; conditions: mouse, in vivo; in short: as §1
# Mus musculus [16] = assay: Compound was tested for its antitumor activity on L1210 leukemia in mice at the dose of 8 mg/kg (i.p.); type: functional; conditions: route intraperitoneal; in short: as §2
# Mus musculus [17] = assay: Compound was tested for its antitumor activity on L1210 leukemia in mice at the dose of 20 mg/kg (i.p.); Toxic; type: functional, organism-based; set-up: dose 20 mg/kg; in short: as §2
# Mus musculus [18] = assay: Compound was tested for its antitumor activity on L1210 leukemia in mice at the dose of 3.2 mg/kg (i.p.); type: functional; conditions: route intraperitoneal; in short: as §2
# Mus musculus [19] = assay: Compound was tested for its antitumor activity on L1210 leukemia in mice at the dose of 50 mg/kg (i.p.); Not significant; type: functional, organism-based; set-up: dose 50 mg/kg
# Mus musculus [20] = assay: Compound was tested for its antitumor activity on L1210 leukemia in mice at the dose of 20 mg/kg (i.p.); Not significant; type: functional, organism-based; set-up: dose 20 mg/kg
smiles,measurement,setting,value
O=NN(CCCl)C(=O)Oc1ccc([N+](=O)[O-])cc1,LD50,[1],17 mg/kg
same,T/C,Mus musculus [2],inactive
same,T/C,Mus musculus [3],inactive
O=NN(CCCl)C(=O)NCCSSCCNC(=O)N(CCCl)N=O [DITIOMUSTINE],T/C,Mus musculus [4],212% and 133%
same,LD50,[1],28 mg/kg
same,T/C,Mus musculus [5],High percent value
same,T/C,Mus musculus [6],High percent value
same,T/C,Mus musculus [7],111%
same,T/C,Mus musculus [8],Toxic
same,T/C,Mus musculus [9],High percent value
same,T/C,Mus musculus [10],228%
same,T/C,Mus musculus [11],High percent value
same,T/C,Mus musculus [12],inactive
same,T/C,Mus musculus [13],Toxic
same,T/C,Mus musculus [14],151%
same,LD50,[15],75 mg/kg
O=NN(CCCl)C(=O)ON1C(=O)CCC1=O,LD50,[1],36 mg/kg
same,T/C,Mus musculus [16],137%
same,T/C,Mus musculus [17],Toxic
same,T/C,Mus musculus [18],125%
CN(N=O)C(=O)ON1C(=O)CCC1=O,LD50,[1],115 mg/kg
same,T/C,Mus musculus [2],inactive
same,T/C,Mus musculus [19],inactive
same,T/C,Mus musculus [20],inactive
